A word on the IC50: it is the concentration needed to halve the response being measured. A higher IC50 goes with lower potency. Usually Ki stands for the dissociation constant of the complex between target and ligand, obtained from inhibition or displacement.

Consider 36 compounds from ChEMBL document CHEMBL1152176, “Pyrazoline-based mycobactin analogues as MAO-inhibitors” (Bioorg Med Chem Lett, 2008).

Assay [1] addresses T1, Amine oxidase [flavin-containing] A (Rattus norvegicus, UniProt P21396).
T1 sequence (P21396 whole entry): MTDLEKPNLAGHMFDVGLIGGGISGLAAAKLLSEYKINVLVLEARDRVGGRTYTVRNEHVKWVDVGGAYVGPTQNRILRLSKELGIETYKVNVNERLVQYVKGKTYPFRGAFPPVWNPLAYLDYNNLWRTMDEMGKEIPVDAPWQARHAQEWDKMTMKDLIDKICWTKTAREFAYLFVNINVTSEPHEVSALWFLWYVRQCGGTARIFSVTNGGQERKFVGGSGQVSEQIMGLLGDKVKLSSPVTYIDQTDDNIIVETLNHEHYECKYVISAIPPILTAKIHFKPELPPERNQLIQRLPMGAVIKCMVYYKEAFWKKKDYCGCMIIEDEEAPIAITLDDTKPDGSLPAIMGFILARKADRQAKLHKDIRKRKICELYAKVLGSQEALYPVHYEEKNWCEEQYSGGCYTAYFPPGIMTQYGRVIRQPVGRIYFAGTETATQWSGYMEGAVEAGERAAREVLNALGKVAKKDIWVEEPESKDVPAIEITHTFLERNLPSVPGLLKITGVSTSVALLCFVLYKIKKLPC
Put plainly: Inhibition of MAOA in rat liver homogenates preincubated for 60 mins. Type of assay: tissue-based. The method in brief: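 Rat liver MAO assayed by Holt's spectrophotometric method. The chromogenic mix was vanillinic acid, 4-aminoantipyrine and peroxidase type II in potassium phosphate pH 7.6, preincubated with p-tyramine. Inhibitors were preincubated with enzyme at 37 °C for 60 min. A498 was read at 37 °C for 60 min. IC50 came from residual activity versus [I]; mean of three independent experiments.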

Assay [2] concerns the target T2, Amine oxidase [flavin-containing] B (Rattus norvegicus, UniProt P19643).
T2 sequence (P19643 whole entry): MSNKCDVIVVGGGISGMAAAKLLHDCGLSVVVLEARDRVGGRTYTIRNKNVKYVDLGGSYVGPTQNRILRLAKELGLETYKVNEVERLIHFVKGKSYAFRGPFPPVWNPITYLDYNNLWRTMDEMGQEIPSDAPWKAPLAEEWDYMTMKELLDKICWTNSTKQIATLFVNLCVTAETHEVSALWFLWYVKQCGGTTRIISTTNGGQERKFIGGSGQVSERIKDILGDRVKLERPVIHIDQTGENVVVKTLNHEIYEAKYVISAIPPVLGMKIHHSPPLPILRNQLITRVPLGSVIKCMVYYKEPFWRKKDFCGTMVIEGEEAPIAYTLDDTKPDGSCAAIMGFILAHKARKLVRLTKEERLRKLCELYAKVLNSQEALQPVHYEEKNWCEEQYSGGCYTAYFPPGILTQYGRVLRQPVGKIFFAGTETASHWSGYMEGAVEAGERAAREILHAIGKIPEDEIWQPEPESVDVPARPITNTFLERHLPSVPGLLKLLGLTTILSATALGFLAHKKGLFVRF
Put plainly: Inhibition of MAOB in rat liver homogenates preincubated for 60 mins. In kind it is tissue-based.

The nature of assay [3]: Inhibition of rat liver monoamine oxidase by Lineweaver-Burke plot.

Each structure is given as a SMILES string.

Turning to `COc1ccc(NC(=S)N2N=C(c3ccccc3O)CC2c2ccccc2O)cc1` (configuration not stated), the half-maximal inhibitory concentration (IC50) in assay [1] was determined as 470 µM; in assay [2], 40.8 µM. The same compound had an inhibitory constant (Ki) in assay [3] of 36.2 µM.
In the case of `Cc1ccccc1NC(=S)N1N=C(c2ccccc2O)CC1c1ccccc1O` (configuration not stated), the IC50 in assay [1] turned out to be 170 µM; in assay [2] it was 180 µM.
Regarding `COc1ccccc1NC(=S)N1N=C(c2ccccc2O)CC1c1ccccc1O` (configuration not stated), the IC50 in assay [1] stood at 144 µM; in assay [2], 171 µM.
Take `COc1cc(C2CC(c3ccccc3O)=NN2C(=S)Nc2ccccc2)ccc1O` (configuration not stated): the IC50 in assay [1] was found to be 40.1 µM; in assay [2] it was 451 µM. In assay [3], this compound gave an inhibition constant Ki of 62.7 µM.
Turning to `Cc1ccccc1NC(=S)N1N=C(c2ccccc2O)CC1c1ccc(O)cc1` (configuration not stated), the IC50 stood at 189 µM in assay [1] and 180 µM in assay [2].
Consider `Oc1ccccc1C1=NN(C(=S)Nc2ccccc2)C(c2ccccc2Cl)C1` (configuration not stated), for which the half-inhibitory concentration (IC50) in assay [1] amounted to 20 µM; in assay [2] it was 455 µM. The same compound showed an inhibition constant (Ki) in assay [3] of 18.6 µM.
For `COc1ccc(NC(=S)N2N=C(c3ccccc3O)CC2c2ccc(O)cc2)cc1` (configuration not stated), in that order: 401 µM, 41.1 µM and 39.2 µM.
For the compound `C#CCN(C)[C@H](C)Cc1ccccc1` [SELEGILINE], the Ki in assay [3] was found to be 1.9 µM.
Turning to `Oc1ccc(C2CC(c3ccc(O)cc3O)=NN2C(=S)Nc2ccccc2)cc1` (configuration not stated), the IC50 in assay [1] was 58.6 µM; in assay [2], 470 µM. The same compound registered a Ki in assay [3] of 80 µM.
In assay [1], `Oc1ccccc1C1=NN(C(=S)Nc2ccccc2)C(c2cccs2)C1` (configuration not stated) displayed an IC50 of 5.56 µM.
For `Oc1ccccc1C1=NN(C(=S)Nc2ccccc2)C(c2ccco2)C1` (configuration not stated), the half-inhibitory concentration (IC50) in assay [1] is 33.4 µM; in assay [2], 440 µM. Besides, in assay [3], the affinity, expressed as Ki, was 27.5 µM.
Compound `C#CCN(C)Cc1ccccc1` [PARGYLINE] showed an IC50 in assay [2] of 3.85 µM. For the same compound, the affinity in assay [3] corresponds to a Ki of 3.25 µM.
The compound `O=C(NCCN1CCOCC1)c1ccc(Cl)cc1` [MOCLOBEMIDE] gave an IC50 in assay [2] of 480 µM. In assay [3], the Ki came to 2.25 µM.
Regarding `NC(=S)N1N=C(c2ccccc2O)CC1c1ccc(O)cc1` (configuration not stated), the half-maximal inhibitory concentration (IC50) is 466 µM in assay [1] and 19.5 µM in assay [2]. Further, in assay [3], affinity was put at a Ki of 15.2 µM.
For the compound `COc1cc(C2CC(c3ccc(O)cc3O)=NN2C(=S)Nc2ccccc2)ccc1O` (configuration not stated), the IC50 in assay [1] is 65.6 µM; in assay [2] it was 490 µM. This compound also gave a Ki in assay [3] of 79.2 µM.
For `Cc1ccc(NC(=S)N2N=C(c3ccccc3O)CC2c2ccc(O)cc2)cc1` (configuration not stated), in that order: 475 µM, 46.1 µM and 42.9 µM.
For `Oc1ccc(C2=NN(C(=S)Nc3ccccc3)C(c3ccc(O)cc3)C2)cc1` (configuration not stated), in that order: 32.1 µM, 486 µM and 30.6 µM.
In the case of `Oc1ccc(C2CC(c3ccccc3)=NN2C(=S)Nc2ccccc2)cc1` (configuration not stated), the concentration for half-maximal inhibition (IC50) in assay [1] was determined as 476 µM; in assay [2] it was 48.6 µM. In assay [3], this compound yielded a Ki of 40.6 µM.
For `Oc1ccccc1C1=NN(C(=S)Nc2ccccc2)C(c2ccccc2O)C1` (configuration not stated), in that order: 58.1 µM, 420 µM and 48.5 µM.
As for `COc1ccc(NC(=S)N2N=C(c3ccccc3O)CC2c2ccc(O)c(OC)c2)cc1` (configuration not stated), the IC50 was 48.9 µM in assay [1] and 477 µM in assay [2]. In assay [3], the Ki amounted to 60.5 µM.
In the case of `COc1cc(C2CC(c3ccccc3O)=NN2C(=S)Nc2ccccc2OC)ccc1O` (configuration not stated), the half-inhibitory concentration (IC50) was determined as 170 µM in assay [1] and 201 µM in assay [2].
With `COc1ccc(NC(=S)N2N=C(c3ccc(O)cc3O)CC2c2ccc(O)cc2)cc1` (configuration not stated), the IC50 is 69.6 µM in assay [1] and 456 µM in assay [2]. The compound also came in with a Ki in assay [3] of 85.5 µM.
For `Oc1ccccc1C1CC(c2ccccc2)=NN1C(=S)Nc1ccccc1` (configuration not stated), in that order: 451 µM, 35.5 µM and 34.7 µM.
Take `Cc1ccc(NC(=S)N2N=C(c3ccccc3O)CC2c2ccccc2O)cc1` (configuration not stated): the half-inhibitory concentration (IC50) came to 400 µM in assay [1] and 37.7 µM in assay [2]. In assay [3], this compound had a Ki of 35 µM.
As for `COc1cc(C2CC(c3ccccc3O)=NN2C(=S)Nc2ccccc2C)ccc1O` (configuration not stated), the figures for the concentration for half-maximal inhibition (IC50) in assay [1] and in assay [2] were 201 µM and 198 µM, respectively.
On to `COc1cc(C2CC(c3ccc(O)cc3O)=NN2C(=S)Nc2ccccc2OC)ccc1O` (configuration not stated), for which the values for the IC50 in assay [1] and in assay [2] were 180 µM and 170 µM, respectively.
`COc1ccccc1NC(=S)N1N=C(c2ccccc2O)CC1c1ccc(O)cc1` (configuration not stated): the 50% inhibitory concentration (IC50) was found to be 151 µM in assay [1] and 144 µM in assay [2].
Take `COc1ccc(C2CC(c3ccccc3O)=NN2C(=S)Nc2ccccc2)cc1` (configuration not stated): the results for the IC50 in assay [1] and in assay [2] were 2.84 µM and 415 µM, respectively. The same compound returned a Ki in assay [3] of 2.5 µM.
For the compound `COc1cc(C2CC(c3ccccc3O)=NN2C(=S)Nc2ccc(C)cc2)ccc1O` (configuration not stated), the figures for the IC50 in assay [1] and in assay [2] were 50.6 µM and 481 µM, respectively. The compound further registered a Ki in assay [3] of 75.1 µM.
For `COc1ccccc1C1CC(c2ccccc2O)=NN1C(=S)Nc1ccccc1` (configuration not stated), in that order: 74.2 µM, 419 µM and 63.6 µM.
As for `Oc1ccccc1C1=NN(C(=S)Nc2ccccc2)C(c2ccccc2)C1` (configuration not stated), the IC50 in assay [1] is 49.2 µM; in assay [2], 439 µM. In assay [3], the affinity, expressed as Ki, was 40.2 µM.
For `COc1ccc(NC(=S)N2N=C(c3ccc(O)cc3O)CC2c2ccc(O)c(OC)c2)cc1` (configuration not stated), in that order: 53.4 µM, 475 µM and 71.1 µM.
As for `COc1ccccc1NC(=S)N1N=C(c2ccc(O)cc2O)CC1c1ccc(O)cc1` (configuration not stated), the results for the IC50 in assay [1] and in assay [2] were 148 µM and 171 µM, respectively.
As to `Oc1ccc(C2CC(c3ccccc3O)=NN2C(=S)Nc2ccccc2)cc1` (configuration not stated), the IC50 in assay [1] is 67.2 µM; in assay [2], 400 µM. The affinity in assay [3], expressed as Ki, was 50.5 µM.
Regarding `Oc1ccccc1C1=NN(C(=S)Nc2ccccc2)C(c2ccc(Cl)cc2)C1` (configuration not stated), the concentration for half-maximal inhibition (IC50) in assay [1] is 23.2 µM; in assay [2] it was 400 µM. In assay [3], this compound yielded an inhibition constant (Ki) of 20.1 µM.
In turn, `C#CCN(C)CCCOc1ccc(Cl)cc1Cl` [CLORGILINE] displayed an inhibition constant (Ki) in assay [3] of 1.99 µM.
